Most compounds without a hit are left out; they make up all but 2.6% or so of the library.
5HT1E antag: 5-HT1E receptor antagonists, primary screen, cell-based, HTS | CHO 5-HT1E Ga15 NFAT-bla reporter, FRET, antagonist | actives 0.99% (n = 65,000) | AID 571, 2007 | 5-hydroxytryptamine receptor 1E (Homo sapiens), P28566 | inhibition, % at 6 µM;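 active = inhibition above a set limit, the mean inhibition across every tested compound plus 3 SD, cut at about 29% in these data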;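 note: signal is the 460 over 535 nm emission ratio of beta-lactamase substrate; 0% = agonist plus DMSO wells and 100% = wells without agonist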
HTR1A agonist: human 5-HT1a receptor agonists, primary screen, cell-based, CHO, Ga15 NFAT-bla reporter | CHO 5-HT1a Ga15 NFAT-bla reporter, FRET ratio; 0% basal, 100% maximal reference agonist | 5-hydroxytryptamine receptor 1A (Homo sapiens), P08908 | actives 0.56% (n = 65,000) | activation, % at 10 µM | AID 567, 2006;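 active = activation above the screen-wide mean activation plus 3 SD, cut at about 19% in these data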;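 note: 0% = DMSO wells and 100% = 5-CT at EC100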
S1P3 agonist: human S1P3 receptor agonists, primary screen, cell-based, primary and confirmation, NFAT-BLA reporter. S1P3 NFAT-BLA reporter cells, agonism, FRET ratio; relative to 1 µM S1P, basal subtracted. actives 0.1% (n = 60,000). activation, % at 4.5 µM. AID 373, 2006. Sphingosine 1-phosphate receptor 3 (Homo sapiens), Q99500;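 active = activation above the screen-wide mean plus 3 SD, cut at about 4.5% in these data, passing the limit was not always enough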
Target sequence (Q99500 whole entry, looked up): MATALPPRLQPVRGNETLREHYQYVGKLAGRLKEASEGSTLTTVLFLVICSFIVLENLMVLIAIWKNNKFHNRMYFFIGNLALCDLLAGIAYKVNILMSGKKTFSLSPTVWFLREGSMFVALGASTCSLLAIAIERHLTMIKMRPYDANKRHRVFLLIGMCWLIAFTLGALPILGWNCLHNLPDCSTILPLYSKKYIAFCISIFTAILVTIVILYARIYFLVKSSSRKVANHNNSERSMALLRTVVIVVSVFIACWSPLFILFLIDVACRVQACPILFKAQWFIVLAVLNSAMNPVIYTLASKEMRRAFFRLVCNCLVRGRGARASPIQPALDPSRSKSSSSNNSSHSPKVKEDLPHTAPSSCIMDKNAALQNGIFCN
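Benchmarks: high control 1 µM S1P / System: stable CHO line with human S1P3, Gα16, NFAT-BLA reporter / Dosing: single compound concentration, 4.5 µM final / Timing: 4 h compound at 37 °C, 2 h substrate at RT / Measured by: FRET β-lactamase substrate fluorescence, excitation 405 nm, 460/535 nm emission ratio, background-subtracted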
HTR1E agonist: 5-HT1E receptor agonists, primary screen, cell-based, HTS. CHO 5-HT1E Ga15 NFAT-bla reporter, FRET; 0% DMSO wells, 100% control agonist wells. actives 0.69% (n = 65,000). activation, % at 6 µM;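 active = activation above a set limit, the screen-wide mean activation plus 3 SD, cut at about 8.5% in these data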;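 note: 100% = positive control agonist at 1 µM giving full maximal response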
5-HT1A blocker: human 5-HT1a receptor antagonists, primary screen, cell-based, CHO, Ga15 NFAT-bla reporter; AID 612, 2007; actives 0.68% (n = 62,000); CHO 5-HT1a Ga15 NFAT-bla reporter, antagonist mode; 5-hydroxytryptamine receptor 1A (Homo sapiens), P08908; inhibition, % at 10 µM;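 active = inhibition above the mean of all tested compounds plus 3 SD, cut at about 43% in these data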;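 note: receptor stimulated by 5-CT agonist at 100 nM near EC80; beta-lactamase reporter measured by ratiometric fluorescence of a cleavable substrate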
Numbers without * were called inactive; · = no result given.

SMILES	5HT1E antag	HTR1A agonist	S1P3 agonist	HTR1E agonist	5-HT1A blocker
c1cncc(-c2nc(N3CCCCCC3)c3ccccc3n2)c1	11	3	-1	0	6
CN(CC(=O)N1CCc2ccccc21)S(=O)(=O)c1ccc(Br)s1	-7	-1	·	0	-10
CC(C)CCNC(=O)C(c1cccs1)N(CC1CCCO1)C(=O)Cn1nnc2ccccc21 (stereo not given)	-2	-1	0	0	22
CCCNC(=O)Nc1cc(C)on1	5	257*	0	1	-6
CC(C)CC(C(=O)Nc1oc(-c2ccco2)c(-c2ccco2)c1C#N)N1C(=O)c2ccccc2C1=O (stereo not given)	1	-3	2	0	3
COc1cc2c(cc1OC)/C(=C/C(=O)N1CCOCC1)NC(C)(C)C2	30*	-1	0	0	0
CN1C(=O)NC(NC(=O)c2ccco2)(C(F)(F)F)C1=O (stereo not given)	5	3	-2	0	·
COc1cccc(OCC(O)CN2CCC(Cc3ccccc3)CC2)c1 (stereo not given)	-1	9	-1	1	52*
Cc1ccccc1CS(=O)(=O)c1nnc([C@H](CC(C)C)NC(=O)OC(C)(C)C)o1	36*	3	0	2	39
CC1(C)CC(=O)C(C=Nc2ccc3c(c2)OCO3)=C(O)C1	31*	-2	-1	0	17
Cc1c[nH]c2cccc(OCC(O)CNC(C)(C)C)c12 (stereo not given)	1	-3	0	2	82*
O=C(c1cc2ccccc2o1)N1CCCCCC1	-2	-3	-1	0	-6
COc1cccc2c1OC1(C)CC2NC(=O)N1c1cccc(C(=O)Nc2ccc3c(c2)OCCO3)c1 (stereo not given)	4	0	·	0	-8
O=C1CC(N2CCN(c3cccc(C(F)(F)F)c3)CC2)C(=O)N1c1ccccc1 (stereo not given)	8	0	-2	-1	-2
Cn1c(C(=O)NCCCN2CCCC2=O)cc2c(=O)n3ccccc3nc21	30*	0	1	0	3
CCC(CC)c1nc2cc(OC)c(OC)cc2c(=O)o1	-2	-1	-2	35*	·
Cc1ccc2nc3c(cc(C(=O)NCc4ccccc4)c(=N)n3CCCn3ccnc3)c(=O)n2c1	-18	15	4	3	-33
Cc1cccc(N2CCN(C(=O)c3cc4c(C)nc5ccccc5c4o3)CC2)c1C	-3	-2	-1	0	5
Cc1cccc(N2CCN(CC(=O)NCC3CCCCC3)CC2)c1C	-14	41*	0	1	16
CC(=O)Oc1ccc2cc(-c3nc4ccccc4n3C)c(=O)oc2c1	33*	89*	5.7*	21*	-54
Cn1c(=O)n(Cc2ccc(F)cc2)c(=O)c2c1nc1n2CCCN1C1CCCCC1	-1	0	-2	1	-6
Cc1c(C)[n+](=O)c(-c2cccs2)c(C)n1[O-]	1	1	-1	0	-4
CN1CCN(c2nc(N3CCN(c4ccccc4)CC3)ncc2F)CC1	9	-1	-1	35*	11
Cc1cccc(-n2c(CCCN3C(=O)c4ccccc4C3=O)nc3ccccc3c2=O)n1	5	-2	-1	0	-4
c1ccc(-c2oc3ncnc(NCCCn4ccnc4)c3c2-c2ccccc2)cc1	29*	3	-1	-1	63*
COc1ccc2nc3sc(C(=O)N4CCN(C)CC4)cc3cc2c1	1	0	-1	25*	-9
CC(C)C[C@H](N)c1nnc(S(=O)(=O)Cc2cccc(F)c2)o1	20	-1	-2	0	58*
COCCCn1c(C2CCCCC2)nc2oc3cc(OC)ccc3c(=O)c2c1=O	1	4	1	1	-16
CCN(CC)CCOc1cccc(C(C)C)c1	4	-1	0	13*	6
Cc1cc(C)nc(NCC(O)COc2ccccc2C)n1 (stereo not given)	-5	-1	-1	0	10

Assay outcomes as filed in PubChem BioAssay.
